Measured values taken from ChEMBL document CHEMBL2331490, “Synthesis and in vitro evaluation of new derivatives of 2-substituted-6-fluorobenzo[d]thiazoles as cholinesterase inhibitors” (Bioorg Med Chem, 2013).

Experiments:
[1] = Lipophilicity, log k of the compound by HPLC analysis; assay type: physicochemical
In short: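 Mobile phase MeOH/water 70:30, 1.0 mL/min, column at 45 °C, samples at 10 °C, photodiode array detection. log k calculated from k.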

[2] = Lipophilicity, log P of the compound calculated using ChemOffice software
[3] = target: Acetylcholinesterase (Electrophorus electricus, UniProt O42275); assay: Inhibition of Electrophorus electricus AChE using acetylthiocholine as substrate after 10 mins by Ellman's method
[4] = target: Cholinesterase (Equus caballus, UniProt P81908); assay: Inhibition of equine BChE using after 10 mins by Ellman's method
In short: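 BChE from equine serum, diluted in phosphate buffer (0.1 M, pH 8). Catalytic activity in the final mixture was 0.14 U/mL. Enzyme was preincubated with compound (dioxane stock diluted in water) for 5 min at 25 °C. Then 0.5 mM DTNB and 0.25 mM acetylthiocholine were added, incubated 10 min at 25 °C, and absorbance read at 412 nm. IC50 taken from %inhibition versus concentration, 3 replicates.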

[5] = test system: HepG2; assay: Growth inhibition of human HepG2 cells at >10 umol/l after 24 hrs by MTS assay; assay type: cell-based; conditions: hepg2, 24 h
In short: (§1)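 HepG2 (p13) grown in MEM with 10% FBS, L-glutamine and non-essential amino acids at 37 °C, 5% CO2. Seeded at 10,000 cells/well and treated next day with compounds in DMSO, 12 concentrations (0.001–5000 or 0.001–2500 µmol/L), in triplicate. Controls were untreated cells, 10% DMSO (0% viability), no cells and vehicle. After 24 h, MTS reagent was added for 3.5 h at 37 °C and A490 was read. IC50 from curve fit.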

[6] = test system: MCF7; assay: Growth inhibition of human MCF7 cells at 0.01 to 100 umol/l measured immediately by xCelligence RTCA SP assay; assay type: cell-based
In short: (§2)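 MCF7 (p37) grown in DMEM with 10% FCS, penicillin-streptomycin and 0.01 mg/mL insulin. Seeded at 75.000 cells/well on impedance E-plates and monitored hourly as cell index. Treated in log phase with compounds in DMSO, 0.01–2500 µmol/L, in triplicate. CI normalized to the last point before addition. Vehicle control 0.1% DMSO; 10% DMSO as 0% viability. IC50 taken at 24 h.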

[7] = test system: MCF7; assay: Growth inhibition of human MCF7 cells at 1000 umol/l measured immediately by xCelligence RTCA SP assay; assay type: cell-based; conditions: mcf7, 1000 µM; in short: as §2
[8] = test system: MCF7; assay: Cytotoxicity against human MCF7 cells after 24 hrs by xCelligence RTCA SP assay; assay type: cell-based; conditions: MCF7, 24 h; in short: as §2
[9] = test system: HepG2; assay: Cytotoxicity against human HepG2 cells after 24 hrs by MTS assay; assay type: cell-based; conditions: HepG2, 24 h; in short: as §1
[10] = test system: MCF7; assay: Growth inhibition of human MCF7 cells at 2500 umol/l measured immediately by xCelligence RTCA SP assay; assay type: cell-based; conditions: mcf7, 2500 µM; in short: as §2
[11] = test system: MCF7; assay: Growth inhibition of human MCF7 cells at 1000 umol/l measured after 24 hrs by xCelligence RTCA SP assay; assay type: cell-based; conditions: mcf7, 24 h, 1000 µM; in short: as §2
[12] = test system: MCF7; assay: Growth inhibition of human MCF7 cells at 2500 umol/l measured after 24 hrs by xCelligence RTCA SP assay; assay type: cell-based; conditions: mcf7, 24 h, 2500 µM; in short: as §2
[13] = test system: HepG2; assay: Growth inhibition of human HepG2 cells at >1000 umol/l after 24 hrs by MTS assay; assay type: cell-based; conditions: hepg2, 24 h; in short: as §1
[14] = test system: HepG2; assay: Growth inhibition of human HepG2 cells at <1000 umol/l after 24 hrs by MTS assay; assay type: cell-based; conditions: hepg2, 24 h; in short: as §1
[15] = test system: HepG2; assay: Growth inhibition of human HepG2 cells at >100 umol/l after 24 hrs by MTS assay; assay type: cell-based; conditions: hepg2, 24 h; in short: as §1
[16] = test system: HepG2; assay: Growth inhibition of human HepG2 cells at <100 umol/l after 24 hrs by MTS assay; assay type: cell-based; conditions: hepg2, 24 h; in short: as §1

Sequence of Acetylcholinesterase (O42275 whole entry): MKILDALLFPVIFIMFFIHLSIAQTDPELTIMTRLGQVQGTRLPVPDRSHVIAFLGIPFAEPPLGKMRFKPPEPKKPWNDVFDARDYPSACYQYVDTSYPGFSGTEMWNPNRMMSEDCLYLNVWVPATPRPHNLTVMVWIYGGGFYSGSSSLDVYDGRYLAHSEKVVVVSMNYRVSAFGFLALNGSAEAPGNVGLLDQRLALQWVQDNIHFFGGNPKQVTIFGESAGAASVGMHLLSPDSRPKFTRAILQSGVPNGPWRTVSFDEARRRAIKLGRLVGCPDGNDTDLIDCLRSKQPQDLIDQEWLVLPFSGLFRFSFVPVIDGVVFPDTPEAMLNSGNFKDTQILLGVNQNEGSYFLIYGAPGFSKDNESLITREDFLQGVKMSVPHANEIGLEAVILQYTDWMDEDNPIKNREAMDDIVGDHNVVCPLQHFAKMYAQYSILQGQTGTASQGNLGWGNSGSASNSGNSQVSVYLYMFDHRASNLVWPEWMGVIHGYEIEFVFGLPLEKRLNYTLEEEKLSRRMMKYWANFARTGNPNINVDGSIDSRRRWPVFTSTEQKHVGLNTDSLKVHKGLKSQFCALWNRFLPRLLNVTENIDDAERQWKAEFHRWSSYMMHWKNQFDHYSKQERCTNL
Sequence of Cholinesterase (P81908 whole entry): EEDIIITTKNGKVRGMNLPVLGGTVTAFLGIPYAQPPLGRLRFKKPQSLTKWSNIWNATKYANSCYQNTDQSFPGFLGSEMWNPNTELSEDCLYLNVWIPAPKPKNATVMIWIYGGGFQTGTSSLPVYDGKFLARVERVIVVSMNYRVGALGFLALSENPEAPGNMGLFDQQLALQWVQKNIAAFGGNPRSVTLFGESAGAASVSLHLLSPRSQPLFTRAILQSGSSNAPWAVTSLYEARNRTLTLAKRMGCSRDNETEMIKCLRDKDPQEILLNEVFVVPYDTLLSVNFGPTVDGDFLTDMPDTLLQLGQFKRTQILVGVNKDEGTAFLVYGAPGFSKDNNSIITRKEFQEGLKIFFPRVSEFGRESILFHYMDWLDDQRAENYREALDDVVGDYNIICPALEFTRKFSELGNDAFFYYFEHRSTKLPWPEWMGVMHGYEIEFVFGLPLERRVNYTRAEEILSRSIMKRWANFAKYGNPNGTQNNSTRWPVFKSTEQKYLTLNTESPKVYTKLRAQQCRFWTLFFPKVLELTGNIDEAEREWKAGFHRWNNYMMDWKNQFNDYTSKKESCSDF

| SMILES | log K [1] | logP [2] | IC50 [3] | IC50 [4] | also measured |
| --- | --- | --- | --- | --- | --- |
| CCC[C@H](NC(=O)OCC(F)(F)F)C(=O)N[C@H](C)c1nc2ccc(F)cc2s1 | 0.5825 | 4.16 | 29.3 µM | 59 µM | – |
| CCC[C@H](NC(=O)OCC)C(=O)N[C@H](C)c1nc2ccc(F)cc2s1 | 0.4873 | 3.52 | 34.8 µM | 14.1 µM | – |
| CC(C)COC(=O)N[C@H](C(=O)N[C@H](C)c1nc2ccc(F)cc2s1)C(C)C | 0.7041 | 4.39 | 49.3 µM | 41.1 µM | – |
| CC(C)[C@H](NC(=O)OCC(F)(F)F)C(=O)N[C@H](C)c1nc2ccc(F)cc2s1 | 0.5643 | 4.15 | 49.4 µM | 72 µM | – |
| CCC[C@H](NC(=O)OC)C(=O)N[C@H](C)c1nc2ccc(F)cc2s1 | 0.4166 | 3.19 | 48.8 µM | 20.4 µM | – |
| CCC[C@H](NC(=O)OC(C)C)C(=O)N[C@H](C)c1nc2ccc(F)cc2s1 | 0.5752 | 3.84 | 21.3 µM | 32.2 µM | growth inhibition (GI) [5]: Toxic; growth inhibition (GI) [6]: Non-toxic; growth inhibition (GI) [7]: Toxic; IC50 [8]: 1210 µM; IC50 [9]: 273 µM; growth inhibition (GI) [10]: Toxic |
| CCOC(=O)N[C@H](C(=O)N[C@H](C)c1nc2ccc(F)cc2s1)C(C)C | 0.4834 | 3.51 | 153 µM | 35.6 µM | growth inhibition (GI) [11]: Non-toxic; growth inhibition (GI) [6]: Non-toxic; growth inhibition (GI) [12]: Non-toxic; growth inhibition (GI) [7]: Toxic; IC50 [8]: > 4390 µM; IC50 [9]: > 5000 µM; growth inhibition (GI) [13]: Toxic; growth inhibition (GI) [10]: Toxic; growth inhibition (GI) [14]: Non-toxic |
| CC(C)[C@H](NC(=O)OCC(F)(F)C(F)(F)C(F)(F)F)C(=O)N[C@H](C)c1nc2ccc(F)cc2s1 | 0.9218 | 5.35 | 85.5 µM | 83.2 µM | – |
| CCCCOC(=O)N[C@H](C(=O)N[C@H](C)c1nc2ccc(F)cc2s1)C(C)C | 0.7135 | 4.41 | 68.1 µM | 62.5 µM | – |
| CC(C)[C@H](NC(=O)OCC(F)(F)C(F)F)C(=O)N[C@H](C)c1nc2ccc(F)cc2s1 | 0.5237 | 4.09 | 29 µM | 33.8 µM | – |
| CCC[C@H](NC(=O)OCCCl)C(=O)N[C@H](C)c1nc2ccc(F)cc2s1 | 0.514 | 3.9 | 35.4 µM | 54.1 µM | – |
| CCCCOC(=O)N[C@@H](CCC)C(=O)N[C@H](C)c1nc2ccc(F)cc2s1 | 0.7231 | 4.43 | 28 µM | 19.6 µM | – |
| CC(C)[C@H](NC(=O)OCCBr)C(=O)N[C@H](C)c1nc2ccc(F)cc2s1 | 0.5418 | 4 | 47.2 µM | – | – |
| CCCOC(=O)N[C@H](C(=O)N[C@H](C)c1nc2ccc(F)cc2s1)C(C)C | 0.5851 | 3.99 | 109 µM | 70.4 µM | growth inhibition (GI) [11]: Non-toxic; growth inhibition (GI) [15]: Toxic; growth inhibition (GI) [6]: Non-toxic; growth inhibition (GI) [16]: Non-toxic; growth inhibition (GI) [7]: Toxic; IC50 [8]: 4390 µM; IC50 [9]: 1730 µM; growth inhibition (GI) [10]: Toxic |
| CC(C)[C@H](NC(=O)OCCCl)C(=O)N[C@H](C)c1nc2ccc(F)cc2s1 | 0.5014 | 3.88 | 47.5 µM | 54.2 µM | – |
| CCC[C@H](NC(=O)OCC(F)(F)C(F)F)C(=O)N[C@H](C)c1nc2ccc(F)cc2s1 | 0.5415 | 4.11 | 30.7 µM | 43.9 µM | – |
| CCC[C@H](NC(=O)OCC(F)(F)C(F)(F)C(F)(F)F)C(=O)N[C@H](C)c1nc2ccc(F)cc2s1 | 0.9463 | 5.37 | 46 µM | 59.8 µM | – |
| CC(C)[C@H](NC(=O)OCC(Cl)(Cl)Cl)C(=O)N[C@H](C)c1nc2ccc(F)cc2s1 | 0.8043 | 4.89 | 30.3 µM | 26.6 µM | – |
| COC(=O)N[C@H](C(=O)N[C@H](C)c1nc2ccc(F)cc2s1)C(C)C | 0.4113 | 3.17 | 91.2 µM | 32 µM | – |
| CC(C)OC(=O)N[C@H](C(=O)N[C@H](C)c1nc2ccc(F)cc2s1)C(C)C [BENTHIAVALICARB-ISOPROPYL] | 0.5725 | 3.82 | 95 µM | 41.1 µM | – |
| COc1ccc2c3c1O[C@H]1C[C@@H](O)C=C[C@@]31CCN(C)C2 [GALANTAMINE] | – | 1.41 | – | – | – |
| CCC[C@H](NC(=O)OCC(Cl)(Cl)Cl)C(=O)N[C@H](C)c1nc2ccc(F)cc2s1 | 0.8297 | 4.91 | 28.6 µM | 62.7 µM | – |
| CCN(C)C(=O)Oc1cccc([C@H](C)N(C)C)c1 [RIVASTIGMINE] | – | 2.36 | – | – | – |
| CCCOC(=O)N[C@@H](CCC)C(=O)N[C@H](C)c1nc2ccc(F)cc2s1 | 0.5873 | 4.01 | 28.5 µM | 19.3 µM | – |
| CCC[C@H](NC(=O)OCC(C)C)C(=O)N[C@H](C)c1nc2ccc(F)cc2s1 | 0.7063 | 4.41 | 20.2 µM | 26.1 µM | growth inhibition (GI) [5]: Toxic; growth inhibition (GI) [6]: Non-toxic; growth inhibition (GI) [7]: Toxic; IC50 [8]: 612 µM; IC50 [9]: 275 µM; growth inhibition (GI) [10]: Toxic |
